Screens: PubChem, several laboratories
Exocytosis inh = lytic granule exocytosis inhibition. AID 651702. hit rate 0.66% among 360,000. TALL-104 LAMP-1 surface exposure, flow cytometry; cells stimulated with thapsigargin and PMA. inhibition, % at 10 µM;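 active = inhibition above about 55%, limit read from the data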
beta cell repl = MIN6 beta-cell proliferation induction. proliferation, % at 10 µM. hit rate 0.29% among 330,000. AID 2380. MIN6 cells proliferation, ATPlite luminescence, 48 h; cells starved in 0.2% serum; 100% = growth in 10% serum;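 active = compounds whose signal lies at least 3.5 SD above the mean of all wells on their plate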
UBC13 polyUb = inhibitors of human UBC13 polyubiquitin chain formation. TR-FRET. inhibition, % at 20 µM. hit rate 0.47% among 330,000. AID 485273; in the data active = inhibition above about 45%, passing the limit was not always enough
MPTP inh = inhibitors of mitochondrial permeability transition pore | isolated mouse mitochondria, Ca2+ swelling absorbance, 30 min | hit rate 1.4% among 360,000 | AID 602449 | inhibition, % at 10 µM;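 active = inhibition of 50% or more, scaled per plate between neutral and stimulator controls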
Apaf1 inhib = human Apaf-1 inhibition | AID 489030 | inhibition, % at 20 µM | hit rate 0.71% among 330,000 | reconstituted apoptosome caspase-3 activity, DEVD-Rh110 fluorescence; active = inhibition of at least 40% at 20 µM
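Material: cell-free apoptosome with Apaf-1, procaspase-3 and caspase-9; Buffer or medium: Hepes pH 7.5 with detergent and BSA; Reagent: cytochrome c trigger plus (Z-DEVD)2-Rh110 caspase-3 substrate; Times: compound with Apaf-1, dATP, procaspase-3 30 min, then 50 min reaction, room temperature; Technique: Rh110 fluorescence intensity.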
iPSC survival up = increases survival of single human iPS cells. hiPSC single-cell survival, ATPlite luminescence; 100% = ROCK inhibitor wells, 0% = DMSO. survival enhancement, % at 20 µM. hit rate 0.044% among 360,000; in the data active = survival enhancement above about 18%;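 note: cells exposed to compounds for 16 hours before the ATP read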
Rh123 counter = membrane potential counter-screen of mitochondrial pore inhibitors. hit rate 78% among 5,000. AID 624504. shares compounds with MPTP inh. isolated mitochondria, Rhodamine 123 fluorescence. inhibition, % at 10 µM; in the data active = inhibition above about 22%
MPTP abs DR = dose response confirmation of mitochondrial permeability transition pore inhibitors. shares compounds with MPTP inh. isolated mitochondria swelling, absorbance. IC50, µM. hit rate 58% among 780. AID 651561; in the data active = IC50 below about 20 µM
MPTP counter DR = active in counter-screen for permeability transition pore inhibitors. AID 651564. hit rate 49% among 780. shares compounds with MPTP inh. isolated mitochondria counterscreen, fluorescence read-out. IC50, µM; in the data active = IC50 below about 80 µM
Numbers stand for hits; - = inactive; . = not tested or not shown. Shown are actives, neighbours in structure and some others; about 3% of the full set was active somewhere.

SMILES	Exocytosis inh	beta cell repl	UBC13 polyUb	MPTP inh	Apaf1 inhib	iPSC survival up	Rh123 counter	others
C=CC[n+]1c(-c2ccc(OC)c(OC)c2)csc1NNC(=O)Nc1ccccc1	-	-	-	64	-	-	31
Cc1cccc(C)c1NC(=O)CNC(=O)CN1C(=O)NC2(CCc3ccccc32)C1=O (stereo not drawn)	-	-	-	-	-	-	.
CN(C)CC1CCCCC1C1(O)c2ccccc2CSc2sccc21 (stereo not drawn)	-	-	-	57	-	-	-	MPTP abs DR=18;MPTP counter DR=-
O=[N+]([O-])c1cc(NS(=O)(=O)c2ccc(Cl)nc2)ccc1Cl	-	-	-	84.7	-	-	96.9
CCC(=O)N1CCc2cc(S(=O)(=O)Nc3ccc4c(c3)OCCO4)ccc21	-	-	-	81.2	-	-	58.5
O=C(NNC1=C(C(=O)C(F)(F)F)CCC1)c1cccc(Cl)c1	-	-	-	-	-	-	.
O=[N+]([O-])c1ccc(N2CCN(Cc3ccccc3)CC2)c2c1no[n+]2[O-]	-	.	.	98	.	-	-
O=C(Nc1cccc(Br)c1)c1ccc(Cl)c(S(=O)(=O)N2CCOCC2)c1	-	-	-	54	-	-	75
Cc1cccc(S(=O)(=O)Nc2nc3ccccc3nc2Nc2ccc3c(c2)OCO3)c1	-	-	-	97	-	-	65
CCOC(=O)C1(CCOc2ccccc2)CCN(Cc2ccc(O)c(Cl)c2)CC1	-	-	-	-	-	-	.
O=C1c2ccccc2C(c2nnnn2Cc2ccccc2)N1Cc1cccs1 (stereo not drawn)	-	.	.	-	.	-	.
CCCCCC(=O)N1C[C@H](O)[C@@H](n2cc(COC(=O)c3ccccc3)nn2)C[C@@H]1c1ccc(OC)cc1	-	.	.	-	.	-	.
COc1ccc(OC)c(-c2csc(NC(=O)CSc3ccc([N+](=O)[O-])cc3)n2)c1	-	-	-	56	-	-	63
O=C(N[C@H]1CCC(=O)N([C@H](CSc2ccc(Br)cc2)Cc2ccccc2)CC1)OCc1ccccc1	-	-	-	-	-	-	.
N#Cc1c(NC(=O)Cn2c(=O)oc3ccccc32)oc(-c2ccccc2)c1-c1ccccc1	-	-	-	95	-	-	44
Cc1ccc(N(CC(O)CN2C(=O)NC(C)(C)C2=O)S(=O)(=O)c2ccc([N+](=O)[O-])cc2)cc1 (stereo not drawn)	-	-	-	-	-	-	.
Cc1cc(Nc2cccc(Br)c2)c2ccccc2n1	-	-	-	83	-	-	75
Cc1ccc(C)c2c1[nH]c1ccc([N+](=O)[O-])cc12	-	-	-	81	-	-	82
C/C(=N\Nc1cccc([N+](=O)[O-])c1)c1cc(F)ccc1O	-	-	-	85	-	-	65
CSc1cccc(NC(=S)N2CCC(c3ccccc3)C2)c1 (stereo not drawn)	-	-	-	-	-	-	.
CCNc1oc(-c2cccc3ccccc23)nc1C#N	-	-	-	-	-	-	.
Cc1nc2ccc(S(=O)(=O)Nc3cc(-c4nc5cccnc5s4)ccc3C)cc2s1	-	-	-	-	-	-	.
CCN(CC)CCNc1ccc(CO)c2sc3ccccc3c(=O)c12	-	-	-	59.7	-	-	-
COc1ccc(N/N=C(\C#N)C(N)=O)cc1	-	-	-	-	-	-	.
COc1ccc(Nc2nc3nonc3nc2N2CCCCC2)cc1	-	-	-	-	-	-	.
SMILES	Exocytosis inh	beta cell repl	UBC13 polyUb	MPTP inh	Apaf1 inhib	iPSC survival up	Rh123 counter	others
CCCCN(c1nc2ccccc2nc1Cl)S(=O)(=O)c1ccc(C)cc1	-	-	-	-	-	-	.
C=CCn1c(SCN2C(=O)c3ccccc3C2=O)nc2ccc(Cl)cc2c1=O	-	-	-	90	-	-	90
Cc1ccc2[nH]c(O)c(N=Nc3ccccc3C)c2c1	-	-	-	66	-	-	-	MPTP abs DR=-;MPTP counter DR=-
N#CC(C#N)=NNc1ccc([N+](=O)[O-])cc1	-	-	-	90	-	-	78
O=C(Nc1cccc(-c2cccc(F)c2)c1)C1CCN(C2CCC2)CC1	-	-	-	64	-	-	-	MPTP abs DR=7.7;MPTP counter DR=58
O=C(NNC1=C(C(=O)C(F)(F)F)CCC1)c1ccc(Cl)cc1	-	-	-	92	-	-	77
CCOC(=O)N1CCN(C(=O)CNC(=O)c2ccc(Br)o2)CC1	-	-	-	-	-	-	.
C=CC(C)(C)c1c(O)c(CC=C(C)C)c(O)c2c(=O)c3ccc(O)c(O)c3oc12	-	-	-	85	-	-	40
OCC1CCCN(Cc2cn(Cc3ccccc3)nc2-c2cc3ccccc3o2)C1 (stereo not drawn)	-	-	-	-	-	-	.
Cc1cc(=O)n2[nH]c(-c3ccsc3-n3c(C)ccc3C)cc2n1	-	-	-	-	-	-	.
Cc1cc(Cl)ccc1Oc1ccccc1C(=O)CC#N	-	-	-	66.2	-	-	74.7
Cc1cc(C)c(-c2csc(Cc3nc(-c4cc5ccccc5oc4=O)cs3)n2)cc1C	-	-	-	53	-	-	-	MPTP abs DR=6.3;MPTP counter DR=7.8
CSc1ccc(Cl)c(C(=O)OCC(=O)N2CCN(c3ccccc3)CC2)c1	-	-	-	-	-	-	.
Cc1cc(C)c2sc(NC(=O)c3ccc([N+](=O)[O-])o3)nc2c1	-	-	-	-	-	-	.
COc1cccc(/C=N/NC(=S)NC2CC3CC2C2C=CCC32)c1O (stereo not drawn)	-	-	-	-	-	-	.
CC1CCN(c2nc3nonc3nc2Nc2ccc(F)cc2)CC1	-	-	-	73	-	-	75
CCC(C)NC(=O)C1=CCN(S(=O)(=O)c2ccc(C)cc2)CC1 (stereo not drawn)	-	-	-	-	-	-	.
Cc1ccc2c(NC(=O)c3ccco3)cccc2n1	-	-	-	-	-	-	.
NC(=O)c1ccsc1NC(=O)COC(=O)c1cccnc1Cl	-	-	-	-	-	-	.
CC(=O)Oc1ccc(C23CC4CC(CC(C4)C2)C3)cc1C(=O)O	.	-	-	.	-	.	.
Cn1nc(-c2ccccc2)cc1NC(=O)Nc1ccc(F)cc1	-	-	-	66	-	-	81
O=S(=O)(CC=CCS(=O)(=O)c1ccccc1)c1ccccc1	-	.	.	-	.	-	.
COc1ccc(S(=O)(=O)N2CCC(C(=O)NC3CC3)CC2)cc1OC	-	-	-	-	-	-	.
CC1CCCCC12NC(=O)N(CC(=O)Nc1cccnc1)C2=O (stereo not drawn)	-	.	.	-	.	-	.
CCOC(=O)C1(CCCc2ccccc2)CCN(Cc2nccn2CC)CC1	-	-	-	56	-	-	40
